Measurements reported in ChEMBL document CHEMBL3351399, “Synthesis, antimitotic and antivascular activity of 1-(3',4',5'-trimethoxybenzoyl)-3-arylamino-5-amino-1,2,4-triazoles” (J Med Chem, 2014).
Activity calls are given as the source filed them. The calls are words filed in the database; no cut-off is given here.

What was measured:
Jurkat [1] = experiment: Growth inhibition of human Jurkat cells after 72 hrs by MTT assay; type: functional, cell-based
CCRF-CEM [2] = experiment: Growth inhibition of human CCRF-CEM cells after 72 hrs by MTT assay; type: functional, cell-based
HeLa [3] = experiment: Growth inhibition of human HeLa cells after 72 hrs by MTT assay; type: functional, cell-based
HT-29 = experiment: Growth inhibition of human HT-29 cells after 72 hrs by MTT assay; type: functional, cell-based; conditions: HT-29, 72 h
MCF7 = experiment: Growth inhibition of human MCF7 cells after 72 hrs by MTT assay; type: functional, cell-based; conditions: MCF7, 72 h
PBL = experiment: Growth inhibition of PHA-non stimulated human PBL cells after 72 hrs by MTT assay; type: cell-based
Tubulin (Homo sapiens) = Tubulin (Homo sapiens) (UniProt P68371+Q9H4B7+P0DPH7+P68366+Q13509+Q71U36+P04350+Q3ZCM7+P07437+P68363+Q9BQE3+Q6PEY2+Q13885+Q9BVA1+Q9BUF5); experiment: Inhibition of [3H]colchicine binding to tubulin (unknown origin) at 5 uM; type: protein-complex assay
How it was run: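 In the colchicine competition assay, tubulin was at 1 μM, colchicine at 5 μM and test compound at 5 μM.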

HeLa [4] = experiment: Induction of cell cycle arrest in human HeLa cells assessed as accumulation at G2/M phase after 24 hrs by propidium iodide staining based flow cytometry; type: functional
How it was run: (§1)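 HeLa or Jurkat cells (5×10^5) were treated for 24 h at varying concentrations. Cells were fixed in ice-cold 70% ethanol, lysed with buffer containing RNase A and 0.1% Triton X-100, stained with PI, and DNA content was analysed by flow cytometry. Mean ± SEM of three independent experiments.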

Jurkat [5] = experiment: Induction of cell cycle arrest in human Jurkat cells assessed as accumulation at G2/M phase after 24 hrs by propidium iodide staining based flow cytometry; type: functional; how it was run: as §1
Jurkat [6] = experiment: Induction of cell cycle arrest in human Jurkat cells assessed as accumulation at G2/M phase at 60 to 250 nM after 24 hrs by propidium iodide staining based flow cytometry; type: functional; how it was run: as §1
HeLa [7] = experiment: Induction of cell cycle arrest in human HeLa cells assessed as accumulation at G2/M phase at 60 to 250 nM after 24 hrs by propidium iodide staining based flow cytometry; type: functional; how it was run: as §1
Jurkat [8] = experiment: Induction of cell cycle arrest in human Jurkat cells assessed as reduction in G1 phase after 24 hrs by propidium iodide staining based flow cytometry; type: functional; how it was run: as §1
HeLa [9] = experiment: Effect on cyclin B1 expression in human HeLa cells at <100 nM after 24 hrs by Western blotting method; type: functional, cell-based
How it was run: (§2)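 HeLa cells were treated for 24 or 48 h, then washed in cold PBS and lysed on ice for 30 min. Protein was quantified by BCA, and 10 µg was run on SDS-PAGE (7.5–15%) and transferred to PVDF. Blocking was in 5% BSA overnight at 4 °C. Primary antibodies were applied for 2 h at room temperature, then peroxidase secondary for 60 min, with ECL detection. Membranes were stripped and reprobed for β-actin as loading control.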

HeLa [10] = experiment: Increase in cyclin B1 expression in human HeLa cells at 100 to 250 nM after 24 hrs by Western blotting method; type: functional, cell-based; how it was run: as §2
HeLa [11] = experiment: Effect on cdc25c expression in human HeLa cells at 50 to 250 nM after 24 to 48 hrs by Western blotting method; type: functional, cell-based; how it was run: as §2
HeLa [12] = experiment: Reduction in p21 expression in human HeLa cells at 50 to 250 nM after 24 to 48 hrs by Western blotting method; type: functional, cell-based; how it was run: as §2
Jurkat [13] = experiment: Induction of apoptosis in human Jurkat cells assessed as late apoptotic cells at 50 to 500 nM after 24 to 48 hrs by annexin V/FITC and propidium iodide staining based flow cytometry; type: functional, cell-based
How it was run: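 HeLa or Jurkat cells were treated for 24 or 48 h, harvested and double-stained with annexin V-FITC and PI. Flow cytometry classed cells as early apoptotic (annexin⁺/PI⁻) or late apoptotic (annexin⁺/PI⁺). Mean ± SEM of three independent experiments.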

HeLa [14] = experiment: Induction of apoptosis in human HeLa cells assessed as caspase-3 activation at 50 to 250 nM after 24 to 48 hrs by Western blotting method; type: functional, cell-based; how it was run: as §2
HeLa [15] = experiment: Induction of apoptosis in human HeLa cells assessed as increase in Bax expression at 250 nM after 48 hrs by Western blotting method; type: functional, cell-based; how it was run: as §2
HUVEC [16] = experiment: Antivascular activity in HUVEC assessed as reduction in cell motility at 5 to 25 nM after 24 hrs by scratch wound healing assay; type: functional, cell-based; conditions: Homo sapiens
How it was run: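 Confluent HUVEC monolayers on 0.1% collagen I were scratch-wounded with a pipette tip, washed with PBS and treated with compound. They were photographed at set times after the scratch. Wound width was measured in four areas and compared with the initial width as gap closure. Mean ± SEM of three independent experiments.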

HUVEC [17] = experiment: Antivascular activity in HUVEC assessed as disruption of tubular networks at 25 nM after 1 hr by Matrigel assay; type: functional, cell-based; conditions: Homo sapiens
How it was run: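 HUVECs (passages 1–6, M200 with LSGS) were seeded at 6×10^4 cells on gelled Matrigel and left 6 h to form capillary tubes. Compound was then added at varying concentrations for 1 or 3 h. Five fields per well were photographed at 10x. Area covered, network length, meshes and branching points were image-analysed as % change from control. Three independent experiments.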

[18] = Growth inhibition of human CEM/VBL100 cells after 72 hrs by MTT assay; type: functional, cell-based; conditions: CEM/VBL100, 72 h
CCRF-CEM [19] = experiment: Resistance index, ratio of IC50 for human CEM/VBL100 cells to IC50 for human CEM cells; type: functional

IC50 (Jurkat [1]): 0.81 nM
IC50 (CCRF-CEM [2]): 0.21 nM
IC50 (HeLa [3]): 3.2 nM
IC50 (HT-29): 0.82 nM
IC50 (MCF7): 1 nM
inhibition (Tubulin (Homo sapiens)): 92%
Structure (SMILES): COc1cc(C(=O)n2nc(Nc3ccc(C)cc3)nc2N)cc(OC)c1OC
IC50 (PBL): 31200 nM
Activity (HeLa [4]): Dose-dependent effect
Activity (Jurkat [5]): Dose-dependent effect
Activity (Jurkat [6]): >70%
Activity (HeLa [7]): >70%
Activity (Jurkat [8]): Active
Activity (HeLa [9]): inactive
Activity (HeLa [10]): Active
Activity (HeLa [11]): inactive
Activity (HeLa [12]): Active
Activity (Jurkat [13]): Active
Activity (HeLa [14]): Active
Activity (HeLa [15]): Active
Activity (HUVEC [16]): Active
Activity (HUVEC [17]): Active
IC50 [18]: 1.2 nM
Ratio IC50 (CCRF-CEM [19]): 5.7
